According to ChEMBL document CHEMBL5108069, “Selective C9orf72 G-Quadruplex-Binding Small Molecules Ameliorate Pathological Signatures of ALS/FTD Models” (J Med Chem, 2022):
Active and inactive are the calls of the source. The rule behind the calls is not given here.

Experiments:
Quadruplex DNA [1] = assay: Binding affinity to C9orf72 (G4C2)2 G4 quadruplex RNA (unknown origin) assessed as compound-DNA complex formation at pH 6 in 25 degree C by circular dichroism spectroscopy; format: nucleic-acid assay
Method in brief: (§1)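 G4 at 15 μM mixed with compound at 1:10 molar ratio, pH 6 or pH 7. CD spectra recorded at 25 °C in a 1 mm quartz cuvette as the mean of three scans, buffer subtracted.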

Drosophila [2] = assay: Inhibition of eye degeneration in GMR-GAL4-(G4C2)29 Drosophila expressing (G4C2)29 in eyes C9orf72 ALS/FTD model assessed as reduction in rough-eye phenotype at 100 uM, po incubated 7 day by stereomicroscopy; format: functional, organism-based
Method in brief: (§2)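 Parent flies crossed on solid food containing compound at 100 μM, DMSO vehicle. F1 larvae fed continuously until eclosion, then moved to compound-free food. Eyes of day-7 adults imaged by CCD camera on a stereomicroscope, with SEM of heads. Affected and total eye area measured to give degeneration ratio. n = 7–18 flies.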

Quadruplex DNA [3] = assay: Stabilization of C9orf72 (G4C2)4 G4 quadruplex DNA (unknown origin) assessed as thermal stability by measuring melting temperature at pH 7 by circular dichroism spectroscopy; format: nucleic-acid assay
Method in brief: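 G4 at 15 μM with compound at 1:10 molar ratio, pH 7. CD signal followed from 25 to 95 °C at 1 °C/min at one wavelength (290 nm for DNA G4). Absorbance normalised as (Abst − min)/(max − min), then fitted to a Boltzmann sigmoid.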

Drosophila [4] = assay: Inhibition of eye degeneration in GMR-GAL4-(G4C2)29 Drosophila expressing (G4C2)29 in eyes C9orf72 ALS/FTD model assessed as smoothening of eyes at 100 uM, po incubated 7 day by stereomicroscopy; format: functional, organism-based; method in brief: as §2
Erythrocyte [5] = assay: Hemolytic activity in rabbit RBC assessed as hemolysis at 1000 ug/ml incubated for 1 hr by microtiter plate method; format: toxicity, cell-based, Oryctolagus cuniculus; settings: dose 1000 µg/ml
Method in brief: (§3)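 Fresh rabbit red cells washed in PBS and used as a 2% suspension. Compounds diluted in PBS to final 250, 500 and 1000 μg/mL, mixed with an equal volume of cells, incubated 1 h at 37 °C. After centrifugation, supernatant absorbance read at 570 nm. Controls: 10% Triton X-100 (positive), 1% DMSO in PBS (negative). n = 3 preparations.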

Quadruplex DNA [6] = assay: Binding affinity to C9orf72 (G4C2)4 G4 quadruplex DNA (unknown origin) assessed as change in chemical shift at pH 7 in 25 to 45 degree C by one-dimensional 1H-NMR analysis; format: nucleic-acid assay
Method in brief: (§4)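 Oligos (100 μM) annealed at 95 °C for 15 min, cooled slowly overnight in 70 mM KCl, 20 mM potassium phosphate, pH 7.0. NMR samples held 0.1 mM DNA or RNA. Compounds from ~50 mM DMSO-d6 stocks, titrated at G4:compound ratios 1:1 to 1:10 (RNA 1:3, 1:5, 1:10). Imino-region 1D 1H spectra at 25 °C; further spectra at pH 6 and 7, at 25, 35 and 45 °C.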

Quadruplex DNA [7] = assay: Binding affinity to C9orf72 (G4C2)4 G4 quadruplex DNA (unknown origin) assessed as compound-DNA complex formation at pH 6 in 25 degree C by circular dichroism spectroscopy; format: nucleic-acid assay; method in brief: as §1
HT-22 = assay: Neuroprotective activity in retinoic acid and cAMP differentiated mouse HT-22 cells assessed as decrease in glutamate induced cellular ROS level incubated for 1 hrs by DCFH-DA based […]; format: functional, cell-based; settings: DDE = dose-dependent effect
Method in brief: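 HT22 cells differentiated for 48 h with 10 μM retinoic acid and 500 μM cAMP in DMEM with 0.5% FBS. 5 mM L-glutamate given for 24 h, then 10 μM DCFH-DA loaded for 30 min at 37 °C and washed off. Compounds at 2 μg/mL added for 1 h; Rosup served as positive control. DCF read at 488/525 nm on a plate reader. n = 18–42 wells from three batches.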

N2a [8] = assay: Neuroprotective activity in mouse Neuro2a cells transfected DNA (G4C2)29 C9orf 72 ALS/FTD cell model assessed as CAGG RNA foci abundance at 1 ug/ml incubated for 2 days by DAPI staining based immunofluorescence analysis; format: functional; settings: dose 1.0 µg/ml, time 2.0 day
Method in brief: (§5)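 Neuro2a cells on coverslips transfected with a pHR-Tre3G-29xGGGGCC-12xMS2 plasmid, then treated with compound at 1 μg/mL for 2 days. Fixed in 4% PFA and permeabilised. Hybridised 3 h at 46 °C with Cy3-labelled G4C2-target and Cy5-labelled CAGG probes, co-stained for hnRNP H, DAPI counterstain. Foci per cell counted by confocal microscopy; n = 17–25 coverslips from three batches.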

Quadruplex DNA [9] = assay: Binding affinity to 3'-FAM labeled C9orf72 (G4C2)4 G4 quadruplex DNA (unknown origin) assessed as decrease in fluorescence intensity by fluorescence intensity assay; format: nucleic-acid assay
Method in brief: (§6)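 3'-FAM-labelled DNA (G4C2)4 G4 or RNA (G4C2)2 G4 annealed at 98 °C for 10 min in 10 mM K+ buffer (8 mM KCl, 2 mM KH2PO4, pH 6.8), 1 μM final, slowly cooled. Compound titrated 0.1–10 mM in same buffer at room temperature. Fluorescence read at ex/em 470/520 nm. KD from nonlinear one-site specific binding fit with Hill slope.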

HEK-293T [10] = assay: Cytotoxicity in human HEK293T cells assessed as reduction in cell viability upto 10 ug/ml incubated for 24 hrs by MTT assay; format: toxicity, cell-based; settings: dose < 10 µg/ml
Method in brief: (§7)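 HEK293T cells seeded at 5 × 10^3 per well, grown 24 h in DMEM with 10% FBS. Compounds in DMSO added at 0.1, 1 and 10 μg/mL for 24 h. MTT (5 mg/mL stock) added for 4 h at 37 °C, formazan dissolved in DMSO, absorbance read at 570 nm. n = 4 culture batches.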

Quadruplex DNA [11] = assay: Binding affinity to C9orf72 (G4C2)4 G4 quadruplex DNA (unknown origin) assessed as compound-DNA complex formation at pH 7 in 25 degree C by circular dichroism spectroscopy; format: nucleic-acid assay; method in brief: as §1
Quadruplex DNA [12] = assay: Binding affinity to C9orf72 (G4C2)4 G4 quadruplex DNA (unknown origin) assessed as change in chemical shift at pH 6 in 25 to 45 degree C by one-dimensional 1H-NMR analysis; format: nucleic-acid assay; method in brief: as §4
N2a [13] = assay: Neuroprotective activity in mouse Neuro2a cells transfected DNA (G4C2)29 C9orf 72 ALS/FTD cell model assessed as increase in cell viability at 1 ug/ml by DAPI staining based immunofluorescence analysis; format: functional; settings: dose 1.0 µg/ml
N2a [14] = assay: Neuroprotective activity in mouse Neuro2a cells transfected DNA (G4C2)29 C9orf 72 ALS/FTD cell model assessed as reduction in G4C2 RNA foci at 1 ug/ml incubated for 2 days by DAPI staining based immunofluorescence analysis; format: functional; settings: dose 1.0 µg/ml, time 2.0 day; method in brief: as §5
Quadruplex DNA [15] = assay: Binding affinity to C9orf72 (G4C2)2 G4 quadruplex RNA (unknown origin) assessed as compound-DNA complex formation at pH 7 in 25 degree C by circular dichroism spectroscopy; format: nucleic-acid assay; method in brief: as §1
Quadruplex DNA [16] = assay: Binding affinity to C9orf72 (G4C2)4 G4 quadruplex DNA (unknown origin) assessed as change in chemical shift by one-dimensional 1H-NMR analysis; format: nucleic-acid assay; method in brief: as §4
Drosophila [17] = assay: Inhibition of eye degeneration in GMR-GAL4-(G4C2)29 Drosophila expressing (G4C2)29 in eyes C9orf72 ALS/FTD model assessed as reflective eyes at 100 uM, po incubated 7 day by stereomicroscopy; format: functional, organism-based; method in brief: as §2
[18] = Permeability of compound in PBS buffer at 500 uM incubated for 18 hrs by PAMPA assay; format: ADME
Method in brief: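 PAMPA: donor membrane coated with 4% lecithin in dodecane. 500 μM compound added to duplicate donor wells over PBS acceptor wells, incubated 18 h at 37 °C. Acceptor solution scanned 200–500 nm to find peak absorbance, referenced to equilibrium standards and a DMSO/PBS blank. n = 5.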

[19] = Inhibition of locomotor deficit in OK371-GAL4-(G4C2)29 Drosophila expressing (G4C2)29 in motor neuron C9orf72 ALS/FTD model assessed as reduction in flies staying at the bottom of flask at 100 uM, po during larval stage by climbing assay relative to control (Rvb= 18.25%); format: functional; parameters: scale not given: the % may be the effect or the level left
Method in brief: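 Compound at 100 μM in solid food, DMSO vehicle, given from parental cross until F1 eclosion, then regular food. Climbing test on 7-day-old adults: percentage of flies remaining below 2 cm of the tube at 25 s. n = 8 experimental batches.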

Erythrocyte [20] = assay: Hemolytic activity in rabbit RBC assessed as hemolysis at 250 to 1000 ug/ml incubated for 1 hr by microtiter plate method; format: toxicity, cell-based, Oryctolagus cuniculus; settings: DDE = dose-dependent effect, dose 250-1000 µg/ml; method in brief: as §3
HEK-293T [21] = assay: Cytotoxicity in human HEK293T cells assessed as reduction in cell viability upto 0.1 ug/ml incubated for 24 hrs by MTT assay; format: toxicity, cell-based; settings: dose < 0.1 µg/ml; method in brief: as §7
Quadruplex DNA [22] = assay: Binding affinity to 3'-FAM labeled C9orf72 (G4C2)2 G4 quadruplex RNA (unknown origin) assessed as decrease in fluorescence intensity by fluorescence intensity assay; format: nucleic-acid assay; method in brief: as §6
Quadruplex DNA [23] = assay: Binding affinity to C9orf72 (G4C2)2 G4 quadruplex RNA (unknown origin) assessed as change in chemical shift by one-dimensional 1H-NMR analysis; format: nucleic-acid assay; method in brief: as §4
Quadruplex DNA [24] = assay: Binding affinity to human telomeric htel21-T18 (d[(GGGTTA)2GGGTTTGGG]) G4 quadruplex DNA assessed as change in chemical shift by one-dimensional 1H-NMR analysis; format: nucleic-acid assay
Method in brief: (§8)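 Oligonucleotide annealed at 100 μM by heating to 95 °C for 15 min, then cooled slowly to room temperature overnight in 70 mM KCl, 20 mM potassium phosphate, pH 7.0. NMR samples held 0.1 mM G4 in the same buffer. Compound stocks were about 50 mM in DMSO-d6. Titrated into G4; imino-region 1D 1H spectra recorded at 25 °C and compared with G4-only and DMSO control spectra.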

Quadruplex DNA [25] = assay: Binding affinity to C9orf72 (G4C2)2 G4 quadruplex DNA (unknown origin) assessed as change in chemical shift by one-dimensional 1H-NMR analysis; format: nucleic-acid assay; method in brief: as §8

| Compound | Activity (Quadruplex DNA [1]) | Activity (Drosophila [2]) | Activity (Quadruplex DNA [3]) | Activity (Drosophila [4]) | Activity (Erythrocyte [5]) | Activity (Quadruplex DNA [6]) | Activity (Quadruplex DNA [7]) | Activity (HT-22) | Kd (Quadruplex DNA [9]) [µM] | Activity (HEK-293T [10]) | Activity (Quadruplex DNA [11]) | Activity (Quadruplex DNA [12]) | Activity (N2a [13]) | Activity (N2a [14]) | Activity (Quadruplex DNA [15]) | Activity (Quadruplex DNA [16]) | Activity (Drosophila [17]) | permeability [18] | Activity [19] [%] | Activity (Quadruplex DNA [23]) | other results |
| --- | --- | --- | --- | --- | --- | --- | --- | --- | --- | --- | --- | --- | --- | --- | --- | --- | --- | --- | --- | --- | --- |
| CC(=O)Cc1cc2c(c(O)c1C(=O)O)-c1c(c(O)c3oc4c(O[C@@H]5O[C@H](C(=O)O)[C@@H](O)[C@H](O)[C@H]5O)cccc4c(=O)c3c1O)CC2 | Active | Active | Active | Active | Non-Toxic | Active | Active | Dde | 2800 | Non-Toxic | Active | Active | Active | Active | Active | Active | Active | Permeable | 10.625 | – | Activity (N2a [8]): Active |
| CC12CC3CC(C)(C1)CC(N)(C3)C2 [MEMANTINE] | – | – | – | – | – | – | – | – | – | – | – | – | – | – | – | – | – | Permeable | – | – | – |
| COc1c2c(c(O)c3c(=O)c4cccc(O[C@@H]5OC(C(=O)O)=C[C@H](O)[C@H]5O)c4oc13)-c1c(cc(CC(C)=O)c(C(=O)O)c1O)CC2 | Active | – | Active | – | – | Active | Active | Dde | 3000 | – | Active | Active | – | – | Active | Active | – | Permeable | – | – | Activity (Erythrocyte [20]): Dde; Activity (HEK-293T [21]): Toxic |
| CC(=O)Cc1cc2c(c(O)c1C(=O)O)-c1c(c(O)c3oc4c(O[C@@H]5OC(C(=O)O)=C[C@H](O)[C@H]5O)cccc4c(=O)c3c1O)CC2 | Active | Active | Active | Active | Non-Toxic | Active | Active | Dde | 2200 | Non-Toxic | Active | Active | Active | Active | Active | Active | Active | Permeable | 5.125 | Active | Kd (Quadruplex DNA [22]): 3000 µM |
| N=C(N)c1ccc(-c2ccc(-c3ccc(-c4ccc(C(=N)N)cn4)o3)o2)nc1 | – | – | – | – | – | – | – | – | – | – | – | – | – | – | – | Active | – | Impermeable | – | Active | Activity (Quadruplex DNA [24]): Active; Activity (Quadruplex DNA [25]): Active |
